Assay results taken from ChEMBL document CHEMBL1157912, “Impact of nature and length of linker incorporated in agonists on toll-like receptor 9-mediated immune responses” (J Med Chem, 2010).
Calls of active or inactive are those of the source. The rule behind the calls is not given here.

Key:
[1] = biological target: T1, Toll-like receptor 9 (Homo sapiens) (UniProt Q9NR96); assay: Induction of TLR9-mediated immune stimulation in human PBMC assessed as RANTES production at 10 ug/ml after 24 hrs by luminex multiplex assay (RVb = 0.05 +/- 0.04 ng/ml)
T1 sequence (whole entry): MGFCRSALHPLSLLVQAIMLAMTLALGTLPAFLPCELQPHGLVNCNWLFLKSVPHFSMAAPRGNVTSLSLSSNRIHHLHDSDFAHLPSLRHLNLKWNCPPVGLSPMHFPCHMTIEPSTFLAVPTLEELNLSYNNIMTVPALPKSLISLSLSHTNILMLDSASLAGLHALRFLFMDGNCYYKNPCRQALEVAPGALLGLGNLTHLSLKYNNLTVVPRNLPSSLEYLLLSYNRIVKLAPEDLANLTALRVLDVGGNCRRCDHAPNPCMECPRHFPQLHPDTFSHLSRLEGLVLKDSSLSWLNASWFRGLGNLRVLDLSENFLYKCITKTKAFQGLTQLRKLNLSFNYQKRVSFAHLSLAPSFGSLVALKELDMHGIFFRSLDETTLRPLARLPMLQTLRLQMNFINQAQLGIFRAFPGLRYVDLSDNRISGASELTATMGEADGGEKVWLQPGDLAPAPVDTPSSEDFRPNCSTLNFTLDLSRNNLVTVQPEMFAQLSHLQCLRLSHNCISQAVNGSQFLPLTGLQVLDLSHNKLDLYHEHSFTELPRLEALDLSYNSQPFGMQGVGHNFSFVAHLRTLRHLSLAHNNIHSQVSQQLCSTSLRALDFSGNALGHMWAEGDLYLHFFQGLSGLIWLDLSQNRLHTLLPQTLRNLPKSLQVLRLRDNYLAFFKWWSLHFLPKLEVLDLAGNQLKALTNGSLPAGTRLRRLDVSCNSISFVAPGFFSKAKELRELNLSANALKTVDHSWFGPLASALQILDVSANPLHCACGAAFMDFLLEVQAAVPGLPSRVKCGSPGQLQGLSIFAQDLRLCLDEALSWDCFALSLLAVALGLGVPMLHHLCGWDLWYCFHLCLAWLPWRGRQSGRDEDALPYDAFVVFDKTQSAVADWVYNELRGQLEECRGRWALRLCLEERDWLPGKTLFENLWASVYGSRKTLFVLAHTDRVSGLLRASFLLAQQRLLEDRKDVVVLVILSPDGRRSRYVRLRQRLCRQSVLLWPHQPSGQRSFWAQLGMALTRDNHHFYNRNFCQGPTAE

[2] = biological target: T1, Toll-like receptor 9 (Homo sapiens); assay: Induction of TLR9-mediated immune stimulation in human PBMC assessed as IL12 production at 2 ug/ml after 24 hrs by luminex multiplex assay (RVb = 0.00 ng/ml)
[3] = biological target: T2, Toll-like receptor 9 (Mus musculus) (UniProt Q9EQU3); assay: Induction of TLR9-mediated IL6 production in C57BL/6 mouse spleen cells after 24 hrs by ELISA; type: cell-based
T2 sequence (whole entry): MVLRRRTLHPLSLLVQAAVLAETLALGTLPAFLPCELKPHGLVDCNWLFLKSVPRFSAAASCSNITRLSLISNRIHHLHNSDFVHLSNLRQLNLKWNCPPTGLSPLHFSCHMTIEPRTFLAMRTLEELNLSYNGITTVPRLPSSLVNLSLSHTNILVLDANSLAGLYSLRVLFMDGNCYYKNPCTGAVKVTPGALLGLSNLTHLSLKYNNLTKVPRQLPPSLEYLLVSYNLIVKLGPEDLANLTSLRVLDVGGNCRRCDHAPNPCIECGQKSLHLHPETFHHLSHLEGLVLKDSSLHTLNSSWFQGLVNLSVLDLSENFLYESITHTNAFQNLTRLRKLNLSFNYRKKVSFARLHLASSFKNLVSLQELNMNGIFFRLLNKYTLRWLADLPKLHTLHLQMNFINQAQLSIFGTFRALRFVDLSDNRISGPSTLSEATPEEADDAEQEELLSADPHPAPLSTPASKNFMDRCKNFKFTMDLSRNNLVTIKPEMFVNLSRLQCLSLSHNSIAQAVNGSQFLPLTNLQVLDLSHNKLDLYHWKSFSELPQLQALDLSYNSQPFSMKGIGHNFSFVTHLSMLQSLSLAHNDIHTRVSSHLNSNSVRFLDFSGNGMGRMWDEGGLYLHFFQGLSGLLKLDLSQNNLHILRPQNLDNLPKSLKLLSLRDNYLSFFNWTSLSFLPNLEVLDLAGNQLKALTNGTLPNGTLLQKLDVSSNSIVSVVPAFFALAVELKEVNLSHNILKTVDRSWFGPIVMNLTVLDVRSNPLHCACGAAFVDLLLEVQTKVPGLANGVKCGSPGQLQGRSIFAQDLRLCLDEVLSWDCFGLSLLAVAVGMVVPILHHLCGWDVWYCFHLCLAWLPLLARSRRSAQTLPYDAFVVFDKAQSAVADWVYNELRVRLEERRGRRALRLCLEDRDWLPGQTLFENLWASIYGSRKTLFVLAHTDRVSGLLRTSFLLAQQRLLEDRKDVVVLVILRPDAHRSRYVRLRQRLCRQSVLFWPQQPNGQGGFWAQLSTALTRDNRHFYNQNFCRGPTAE
Summary of the method: (§1)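 C57BL/6 mouse spleen cells were cultured with agonists at 0.1, 0.3, 1, 3 and 10 μg/mL for 24 h. Secreted IL-12 and IL-6 in the supernatants were measured by ELISA. Values are averages of triplicate wells from one representative of at least two independent experiments.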

[4] = biological target: T1, Toll-like receptor 9 (Homo sapiens); assay: Induction of TLR9-mediated immune stimulation in human PBMC assessed as IL1Ralpha production at 2 ug/ml after 24 hrs by luminex multiplex assay (RVb = 0.12 +/- 0.03 ng/ml)
[5] = biological target: T1, Toll-like receptor 9 (Homo sapiens); assay: Induction of TLR9-mediated immune stimulation in human PBMC assessed as MIP1alpha production at 2 ug/ml after 24 hrs by luminex multiplex assay (RVb = 0.01 ng/ml)
[6] = biological target: T1, Toll-like receptor 9 (Homo sapiens); assay: Induction of TLR9-mediated immune stimulation in human PBMC assessed as MIP1beta production at 2 ug/ml after 24 hrs by luminex multiplex assay (RVb = 0.03 +/- 0.02 ng/ml)
[7] = biological target: T1, Toll-like receptor 9 (Homo sapiens); assay: Induction of TLR9-mediated immune stimulation in human PBMC assessed as IL2R production at 2 ug/ml after 24 hrs by luminex multiplex assay (RVb = 0.02 +/- 0.01 ng/ml)
Mus musculus = assay: Immunostimulatory activity in C57BL/6 mouse assessed as increase in serum IL12 level at 1 mg/kg, sc after 2 hrs by ELISA; type: functional, organism-based; set-up: dose 1 mg/kg
Summary of the method: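 Female C57BL/6 mice (n=3) received a single subcutaneous agonist dose of 1 mg/kg. Blood was taken by retro-orbital bleeding 2 h later, and serum IL-12 was measured by sandwich ELISA. Values are the mean of three mice ± SD.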

[8] = biological target: T1, Toll-like receptor 9 (Homo sapiens); assay: Induction of TLR9-mediated immune stimulation in human PBMC assessed as MIP1beta production at 10 ug/ml after 24 hrs by luminex multiplex assay (RVb = 0.03 +/- 0.02 ng/ml)
[9] = biological target: T2, Toll-like receptor 9 (Mus musculus); assay: Induction of TLR9-mediated IL12 production in C57BL/6 mouse spleen cells after 24 hrs by ELISA; type: cell-based; summary of the method: as §1

Compound | Activity [1] | Activity [2] | Activity [3] | Activity [4] | Activity [5] | Activity [6] | Activity [7] | Activity (Mus musculus) | Activity [8] | Activity [9]
Cc1cn([C@H]2C[C@H](OCC(O)COP(=O)(S)O[C@H]3C[C@H](n4cc(C)c(=O)[nH]c4=O)O[C@@H]3COP(=O)(S)O[C@H]3[C@@H](O)[C@H](n4ccc(N)nc4=O)O[C@@H]3COP(=O)(S)O[C@H]3C[C@H](n4cc(C)c(=O)[nH]c4=O)O[C@@H]3COP(=O)(S)O[C@H]3C[C@H](n4cc(C)c(=O)[nH]c4=O)O[C@@H]3COP(=O)(S)O[C@H]3C[C@H](n4ccc5c(=O)[nH]c(N)nc54)O[C@@H]3COP(=O)(S)O[C@H]3[C@@H](O)[C@H](n4ccc(N)nc4=O)O[C@@H]3COP(=O)(S)O[C@H]3C[C@H](n4cc(C)c(=O)[nH]c4=O)O[C@@H]3COP(=O)(S)O[C@H]3[C@@H](O)[C@H](n4cnc5c(=O)[nH]c(N)nc54)O[C@@H]3COP(=O)(S)O[C@H]3C[C@H](n4cc(C)c(=O)[nH]c4=O)O[C@@H]3COP(=O)(S)O[C@H]3[C@@H](O)[C@H](n4ccc(N)nc4=O)O[C@@H]3COP(=O)(S)O[C@H]3C[C@H](n4cc(C)c(=O)[nH]c4=O)O[C@@H]3CO)[C@@H](COP(=O)(S)O[C@H]3[C@@H](O)[C@H](n4ccc(N)nc4=O)O[C@@H]3COP(=O)(S)O[C@H]3C[C@H](n4cc(C)c(=O)[nH]c4=O)O[C@@H]3COP(=O)(S)O[C@H]3C[C@H](n4cc(C)c(=O)[nH]c4=O)O[C@@H]3COP(=O)(S)O[C@H]3C[C@H](n4ccc5c(=O)[nH]c(N)nc54)O[C@@H]3COP(=O)(S)O[C@H]3[C@@H](O)[C@H](n4ccc(N)nc4=O)O[C@@H]3COP(=O)(S)O[C@H]3C[C@H](n4cc(C)c(=O)[nH]c4=O)O[C@@H]3COP(=O)(S)O[C@H]3[C@@H](O)[C@H](n4cnc5c(=O)[nH]c(N)nc54)O[C@@H]3COP(=O)(S)O[C@H]3C[C@H](n4cc(C)c(=O)[nH]c4=O)O[C@@H]3COP(=O)(S)O[C@H]3[C@@H](O)[C@H](n4ccc(N)nc4=O)O[C@@H]3COP(=O)(S)O[C@H]3C[C@H](n4cc(C)c(=O)[nH]c4=O)O[C@@H]3CO)O2)c(=O)[nH]c1=O (stereo not given in full) | 1.67 ng/mL | 0.14 ng/mL | Dose-dependent effect | 13 ng/mL | 0.05 ng/mL | 0.11 ng/mL | 0.06 ng/mL | Active | 1.41 ng/mL | Dose-dependent effect
Cc1cn([C@H]2C[C@H](O[C@@H]3C[C@@H](O)C[C@@H](OP(=O)(S)O[C@H]4C[C@H](n5cc(C)c(=O)[nH]c5=O)O[C@@H]4COP(=O)(S)O[C@H]4[C@@H](O)[C@H](n5ccc(N)nc5=O)O[C@@H]4COP(=O)(S)O[C@H]4C[C@H](n5cc(C)c(=O)[nH]c5=O)O[C@@H]4COP(=O)(S)O[C@H]4C[C@H](n5cc(C)c(=O)[nH]c5=O)O[C@@H]4COP(=O)(S)O[C@H]4C[C@H](n5ccc6c(=O)[nH]c(N)nc65)O[C@@H]4COP(=O)(S)O[C@H]4[C@@H](O)[C@H](n5ccc(N)nc5=O)O[C@@H]4COP(=O)(S)O[C@H]4C[C@H](n5cc(C)c(=O)[nH]c5=O)O[C@@H]4COP(=O)(S)O[C@H]4[C@@H](O)[C@H](n5cnc6c(=O)[nH]c(N)nc65)O[C@@H]4COP(=O)(S)O[C@H]4C[C@H](n5cc(C)c(=O)[nH]c5=O)O[C@@H]4COP(=O)(S)O[C@H]4[C@@H](O)[C@H](n5ccc(N)nc5=O)O[C@@H]4COP(=O)(S)O[C@H]4C[C@H](n5cc(C)c(=O)[nH]c5=O)O[C@@H]4CO)C3)[C@@H](COP(=O)(S)O[C@H]3[C@@H](O)[C@H](n4ccc(N)nc4=O)O[C@@H]3COP(=O)(S)O[C@H]3C[C@H](n4cc(C)c(=O)[nH]c4=O)O[C@@H]3COP(=O)(S)O[C@H]3C[C@H](n4cc(C)c(=O)[nH]c4=O)O[C@@H]3COP(=O)(S)O[C@H]3C[C@H](n4ccc5c(=O)[nH]c(N)nc54)O[C@@H]3COP(=O)(S)O[C@H]3[C@@H](O)[C@H](n4ccc(N)nc4=O)O[C@@H]3COP(=O)(S)O[C@H]3C[C@H](n4cc(C)c(=O)[nH]c4=O)O[C@@H]3COP(=O)(S)O[C@H]3[C@@H](O)[C@H](n4cnc5c(=O)[nH]c(N)nc54)O[C@@H]3COP(=O)(S)O[C@H]3C[C@H](n4cc(C)c(=O)[nH]c4=O)O[C@@H]3COP(=O)(S)O[C@H]3[C@@H](O)[C@H](n4ccc(N)nc4=O)O[C@@H]3COP(=O)(S)O[C@H]3C[C@H](n4cc(C)c(=O)[nH]c4=O)O[C@@H]3CO)O2)c(=O)[nH]c1=O (stereo not given in full) | 2.26 ng/mL | 0.12 ng/mL | Dose-dependent effect | 14.2 ng/mL | 0.05 ng/mL | 0.12 ng/mL | 0.02 ng/mL | Active | 2.45 ng/mL | Dose-dependent effect
